Results pooled from the literature.
Protocols differ between the studies behind these lines.
Observed: cell growth or viability

Structure (SMILES)	cell line	method	tested at	time	measurement	value
c1cnc2c(c1)ccc1cccnc12	HEK-293T	MTT	12.5 µg/mL	24 h	viability	> 80%
Cc1ccc(N(C)c2ccc(NC(=O)CN(C)c3ccccc3N3CCCC3=O)cc2)nc1	HepG2	ATP luminescence		48 h	CC50	> 40 µM
O=c1c2c([nH]c3cc(Oc4ccc(OC(F)(F)F)cc4)ccc13)CCCC2	HepG2	MTT		48 h	IC50	> 50 µM
NS(=O)(=O)c1ccc(-c2ccc(Nc3ccc(Cl)cc3)cc2)cc1	HEK-293T	MTT	100 µM		viability	76%
NS(=O)(=O)OC[C@H]1C[C@@H](Nc2ccnc3cc(-c4cccc(SC(F)(F)F)c4)nn23)[C@H](O)[C@@H]1O	HEK-293T	ATP luminescence		24 h	EC50	0.296 µM
OCc1ccc(-c2nn(Cc3ccccc3)c3ccccc23)o1	HepG2	ATP luminescence			IC50	7.14 µM
NS(=O)(=O)c1ccc(-c2ccc(Nc3ccncc3)cc2)cc1	HEK-293T	MTT	100 µM		viability	69%
CCN(c1ccc(C)cc1)c1ccc(NC(=O)CN(C)c2ccccc2N2CCCC2=O)cn1	HepG2	ATP luminescence		48 h	CC50	> 40 µM
